{"source": "ChEMBL document CHEMBL1145922", "about": "“1,2-benzisoxazole phosphorodiamidates as novel anticancer prodrugs requiring bioreductive activation” (J Med Chem, 2003)", "assay_type_in_all_cases": "functional", "key": {"[1]": {"species": "Homo sapiens", "experiment": "Percent formation of compound upon incubation of 15 for 60 minutes with human P450 reductase microsomes in hypoxic condition in presence of NADPH", "summary_of_the_method": "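Human or rat P450 reductase microsomes at 1 mg/mL protein, substrate 0.25 mM and cofactor 0.5 mM; pCMBA 2 mM where stated. Anaerobic samples purged with nitrogen 15–20 min in septum-sealed vials. 60 min at 37 °C, stopped with ice-cold methanol. Ketone metabolite quantified by HPLC (C-18, methanol/water 50:50, UV 254 nm) as percent of equimolar substrate. Mean of two experiments.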"}, "[2]": {"species": "Rattus norvegicus", "experiment": "Percent formation of compound upon incubation of 15 with phenobarbit-induced rat liver microsomal fraction in oxic condition in presence of SKF-525A at a concentration of 1 mM", "summary_of_the_method": "(§1)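 Phenobarbital-induced rat liver microsomes; inhibitors SKF-525A (in methanol) or pCMBA (in DMF) at 0–4 mM final. pCMBA preincubated 30 min before NADPH; SKF-525A incubated 15 min with microsomes and NADPH. Hypoxic samples nitrogen-purged. Substrate 2.5 mM added, 30 min at 37 °C. Ketone metabolite by HPLC at 254 nm as percent of substrate; % inhibition relative to no inhibitor. Mean of two experiments.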"}, "[3]": {"species": "Rattus norvegicus", "experiment": "Tested for formation of compound upon incubation of compound 15 for 30 minutes with rat liver subcellular fractions in oxic condition in the presence of NADPH", "summary_of_the_method": "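Phenobarbital-induced rat liver S-9 fraction (2 mL) with 5 mM cofactor (NADPH, NADH, benzaldehyde or 2-hydroxypyrimidine), substrate 2.5 mM final, added in methanol/water 50:50; aerobic, 30 min at 37 °C. Quenched with ice-cold methanol, proteins spun down, supernatant analysed by reverse-phase C-18 HPLC, UV 254 nm; ketone metabolite given as percent of equimolar substrate; three experiments.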"}, "[4]": {"species": "Rattus norvegicus", "experiment": "Percent formation of compound upon incubation of 15 with phenobarbit-induced rat liver microsomal fraction in oxic condition in presence of SKF-525A at a concentration of 2 mM", "summary_of_the_method": "as §1"}, "[5]": {"species": "Rattus norvegicus", "experiment": "Percent formation of compound upon incubation of 15 with phenobarbit-induced rat liver microsomal fraction in oxic condition in presence of pCMBA at a concentration of 0 mM", "summary_of_the_method": "as §1"}, "[6]": {"species": "Rattus norvegicus", "experiment": "Tested for formation of compound upon incubation of compound 15 for 30 minutes with rat liver cystolic fractions in hypoxic condition in the absence of cofactor", "summary_of_the_method": "(§2)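 Phenobarbital-induced rat liver S-9, microsomal or cytosolic fraction with 5 mM cofactor (NADPH, NADH, benzaldehyde or 2-hydroxypyrimidine) or none. Substrate 2.5 mM final, added from methanol/water 50:50. Hypoxic vials purged with nitrogen 15–20 min. 30 min at 37 °C, quenched with ice-cold methanol. Ketone metabolite by HPLC at 254 nm as percent of equimolar substrate.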"}, "[7]": {"species": "Rattus norvegicus", "experiment": "Tested for formation of compound upon incubation of compound 15 for 30 minutes with rat liver cystolic fractions in oxic condition in the absence of cofactor", "summary_of_the_method": "as §2"}, "[8]": {"species": "Rattus norvegicus", "experiment": "Tested for formation of compound upon incubation of compound 15 for 30 minutes with rat liver cystolic fractions in oxic condition in the presence of NADPH", "summary_of_the_method": "as §2"}, "[9]": {"species": "Rattus norvegicus", "experiment": "Percent formation of compound upon incubation of 15 with phenobarbit-induced rat liver microsomal fraction in hypoxic condition in presence of SKF-525A at a concentration of 1 mM", "summary_of_the_method": "as §1"}, "[10]": {"species": "Rattus norvegicus", "experiment": "Percent formation of compound upon incubation of 15 with phenobarbit-induced rat liver microsomal fraction in hypoxic condition in presence of pCMBA at a concentration of 1 mM", "summary_of_the_method": "as §1"}, "[11]": {"species": "Rattus norvegicus", "experiment": "Tested for formation of compound upon incubation of compound 15 for 30 minutes with uninduced rat liver S-9 fractions in hypoxic condition in the absence of cofactor", "summary_of_the_method": "(§3)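 Uninduced rat liver S-9 (22.5 mg/mL protein, 2 mL) with 5 mM NADPH or no cofactor, substrate 2.5 mM final; hypoxic samples nitrogen-purged 15–20 min in septum-sealed vials, else aerobic; 30 min at 37 °C. Methanol quench, centrifugation, C-18 HPLC with UV 254 nm; metabolite as percent of equimolar substrate. NADPH runs three experiments, no-cofactor runs two.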"}, "[12]": {"species": "Rattus norvegicus", "experiment": "Tested for formation of compound upon incubation of compound 15 for 30 minutes with uninduced rat liver S-9 fractions in oxic condition in the absence of cofactor", "summary_of_the_method": "as §3"}, "[13]": {"species": "Rattus norvegicus", "experiment": "Tested for formation of compound upon incubation of compound 15 for 30 minutes with uninduced rat liver S-9 fractions in oxic condition in the presence of NADPH", "summary_of_the_method": "as §3"}, "[14]": {"species": "Rattus norvegicus", "experiment": "Tested for formation of compound upon incubation of compound 15 for 30 minutes with rat liver subcellular fractions in hypoxic condition in the presence of benzaldehyde", "summary_of_the_method": "as §2"}, "[15]": {"species": "Rattus norvegicus", "experiment": "Tested for formation of compound upon incubation of compound 15 for 30 minutes with rat liver subcellular fractions in oxic condition in the absence of cofactor", "summary_of_the_method": "as §2"}, "[16]": {"species": "Rattus norvegicus", "experiment": "Tested for formation of compound upon incubation of compound 15 for 30 minutes with rat liver microsomal fractions in oxic condition in the absence of cofactor", "summary_of_the_method": "as §2"}, "[17]": {"species": "Rattus norvegicus", "experiment": "Tested for formation of compound upon incubation of compound 15 for 30 minutes with rat liver microsomal fractions in oxic condition in the presence of NADPH", "summary_of_the_method": "as §2"}, "[18]": {"species": "Rattus norvegicus", "experiment": "Tested for formation of compound upon incubation of compound 15 for 30 minutes with rat liver subcellular fractions in hypoxic condition in the absence of cofactor", "summary_of_the_method": "as §2"}, "[19]": {"species": "Rattus norvegicus", "experiment": "Tested for formation of compound upon incubation of compound 15 for 30 minutes with rat liver subcellular fractions in hypoxic condition in the presence of NADH", "summary_of_the_method": "as §2"}, "[20]": {"species": "Rattus norvegicus", "experiment": "Percent inhibition of formation of compound upon incubation of 15 with phenobarbit-induced rat liver microsomal fraction in hypoxic condition in presence of pCMBA at a concentration of 1 mM", "summary_of_the_method": "as §1"}, "[21]": {"species": "Rattus norvegicus", "experiment": "Percent inhibition of formation of compound upon incubation of 15 with phenobarbit-induced rat liver microsomal fraction in hypoxic condition in presence of pCMBA at a concentration of 4 mM", "summary_of_the_method": "as §1"}, "[22]": {"species": "Rattus norvegicus", "experiment": "Percent inhibition of formation of compound upon incubation of 15 with phenobarbit-induced rat liver microsomal fraction in oxic condition in presence of pCMBA at a concentration of 0 mM", "summary_of_the_method": "as §1"}, "[23]": {"species": "Rattus norvegicus", "experiment": "Percent inhibition of formation of compound upon incubation of 15 with phenobarbit-induced rat liver microsomal fraction in oxic condition in presence of pCMBA at a concentration of 1 mM", "summary_of_the_method": "as §1"}, "[24]": {"species": "Rattus norvegicus", "experiment": "Percent inhibition of formation of compound upon incubation of 15 with phenobarbit-induced rat liver microsomal fraction in oxic condition in presence of pCMBA at a concentration of 2 mM", "summary_of_the_method": "as §1"}, "[25]": {"species": "Rattus norvegicus", "experiment": "Percent inhibition of formation of compound upon incubation of 15 with phenobarbit-induced rat liver microsomal fraction in hypoxic condition in presence of SKF-525A at a concentration of 0 mM", "summary_of_the_method": "as §1"}, "[26]": {"species": "Rattus norvegicus", "experiment": "Percent inhibition of formation of compound upon incubation of 15 with phenobarbit-induced rat liver microsomal fraction in hypoxic condition in presence of SKF-525A at a concentration of 1 mM", "summary_of_the_method": "as §1"}, "[27]": {"species": "Rattus norvegicus", "experiment": "Percent inhibition of formation of compound upon incubation of 15 with phenobarbit-induced rat liver microsomal fraction in hypoxic condition in presence of SKF-525A at a concentration of 4 mM", "summary_of_the_method": "as §1"}, "[28]": {"species": "Rattus norvegicus", "experiment": "Percent inhibition of formation of compound upon incubation of 15 with phenobarbit-induced rat liver microsomal fraction in oxic condition in presence of SKF-525A at a concentration of 0 mM", "summary_of_the_method": "as §1"}}, "data": [{"compound": "CCC(=O)c1ccccc1O", "values": [{"measurement": "Formation", "setting": "[1]", "value": 1.7, "unit": "%"}, {"measurement": "Formation", "setting": "[2]", "value": 36.9, "unit": "%"}, {"measurement": "Formation", "setting": "[3]", "value": 80.9, "unit": "%"}, {"measurement": "Formation", "setting": "[4]", "value": 38.5, "unit": "%"}, {"measurement": "Formation", "setting": "[5]", "value": 68.8, "unit": "%"}, {"measurement": "Formation", "setting": "[6]", "value": 1.4, "unit": "%"}, {"measurement": "Formation", "setting": "[7]", "value": 0.4, "unit": "%"}, {"measurement": "Formation", "setting": "[8]", "value": 0.7, "unit": "%"}, {"measurement": "Formation", "setting": "[9]", "value": 54.6, "unit": "%"}, {"measurement": "Formation", "setting": "[10]", "value": 0.7, "unit": "%"}, {"measurement": "Formation", "setting": "[11]", "value": 0.9, "unit": "%"}, {"measurement": "Formation", "setting": "[12]", "value": 1.6, "unit": "%"}, {"measurement": "Formation", "setting": "[13]", "value": 9.1, "unit": "%"}, {"measurement": "Formation", "setting": "[14]", "value": 2, "unit": "%"}, {"measurement": "Formation", "setting": "[15]", "value": 0.5, "unit": "%"}, {"measurement": "Formation", "setting": "[16]", "value": 0.6, "unit": "%"}, {"measurement": "Formation", "setting": "[17]", "value": 73, "unit": "%"}, {"measurement": "Formation", "setting": "[18]", "value": 2.2, "unit": "%"}, {"measurement": "Formation", "setting": "[19]", "value": 28.5, "unit": "%"}, {"measurement": "inhibition", "setting": "[20]", "value": 99, "unit": "%"}, {"measurement": "inhibition", "setting": "[21]", "value": 99, "unit": "%"}, {"measurement": "inhibition", "setting": "[22]", "value": 0, "unit": "%"}, {"measurement": "inhibition", "setting": "[23]", "value": 99, "unit": "%"}, {"measurement": "inhibition", "setting": "[24]", "value": 99, "unit": "%"}, {"measurement": "inhibition", "setting": "[25]", "value": 0, "unit": "%"}, {"measurement": "inhibition", "setting": "[26]", "value": 23, "unit": "%"}, {"measurement": "inhibition", "setting": "[27]", "value": 36, "unit": "%"}, {"measurement": "inhibition", "setting": "[28]", "value": 0, "unit": "%"}]}]}
